Laboratory results as given in ChEMBL document CHEMBL1133896, “Structure-activity study and analgesic efficacy of amino acid derivatives as N-type calcium channel blockers” (Bioorg Med Chem Lett, 2001).

Key:
[1] = system: Rattus norvegicus; assay: In vivo analgesic efficacy in the rat formalin induced pain model at 3 nmol/rat intrathecal dose; type: functional
Procedure, shortened: (§1)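 Rat formalin test. The read-out was paw flinching during the persistent nociceptive phase, expressed as % inhibition, n=3. Blood pressure and neurological behavior were also observed.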

[2] = In vitro inhibition against L-type calcium influx in mouse pituitary tumor derived cells (AtT-20); type: functional; settings: AtT20
[3] = molecular target: T1, Voltage-dependent N-type calcium channel subunit alpha-1B (Homo sapiens, UniProt Q00975); assay: In vitro inhibition against N-type calcium influx in IMR-32 cells; type: functional, cell-based
Target sequence in this assay (Q00975 whole entry): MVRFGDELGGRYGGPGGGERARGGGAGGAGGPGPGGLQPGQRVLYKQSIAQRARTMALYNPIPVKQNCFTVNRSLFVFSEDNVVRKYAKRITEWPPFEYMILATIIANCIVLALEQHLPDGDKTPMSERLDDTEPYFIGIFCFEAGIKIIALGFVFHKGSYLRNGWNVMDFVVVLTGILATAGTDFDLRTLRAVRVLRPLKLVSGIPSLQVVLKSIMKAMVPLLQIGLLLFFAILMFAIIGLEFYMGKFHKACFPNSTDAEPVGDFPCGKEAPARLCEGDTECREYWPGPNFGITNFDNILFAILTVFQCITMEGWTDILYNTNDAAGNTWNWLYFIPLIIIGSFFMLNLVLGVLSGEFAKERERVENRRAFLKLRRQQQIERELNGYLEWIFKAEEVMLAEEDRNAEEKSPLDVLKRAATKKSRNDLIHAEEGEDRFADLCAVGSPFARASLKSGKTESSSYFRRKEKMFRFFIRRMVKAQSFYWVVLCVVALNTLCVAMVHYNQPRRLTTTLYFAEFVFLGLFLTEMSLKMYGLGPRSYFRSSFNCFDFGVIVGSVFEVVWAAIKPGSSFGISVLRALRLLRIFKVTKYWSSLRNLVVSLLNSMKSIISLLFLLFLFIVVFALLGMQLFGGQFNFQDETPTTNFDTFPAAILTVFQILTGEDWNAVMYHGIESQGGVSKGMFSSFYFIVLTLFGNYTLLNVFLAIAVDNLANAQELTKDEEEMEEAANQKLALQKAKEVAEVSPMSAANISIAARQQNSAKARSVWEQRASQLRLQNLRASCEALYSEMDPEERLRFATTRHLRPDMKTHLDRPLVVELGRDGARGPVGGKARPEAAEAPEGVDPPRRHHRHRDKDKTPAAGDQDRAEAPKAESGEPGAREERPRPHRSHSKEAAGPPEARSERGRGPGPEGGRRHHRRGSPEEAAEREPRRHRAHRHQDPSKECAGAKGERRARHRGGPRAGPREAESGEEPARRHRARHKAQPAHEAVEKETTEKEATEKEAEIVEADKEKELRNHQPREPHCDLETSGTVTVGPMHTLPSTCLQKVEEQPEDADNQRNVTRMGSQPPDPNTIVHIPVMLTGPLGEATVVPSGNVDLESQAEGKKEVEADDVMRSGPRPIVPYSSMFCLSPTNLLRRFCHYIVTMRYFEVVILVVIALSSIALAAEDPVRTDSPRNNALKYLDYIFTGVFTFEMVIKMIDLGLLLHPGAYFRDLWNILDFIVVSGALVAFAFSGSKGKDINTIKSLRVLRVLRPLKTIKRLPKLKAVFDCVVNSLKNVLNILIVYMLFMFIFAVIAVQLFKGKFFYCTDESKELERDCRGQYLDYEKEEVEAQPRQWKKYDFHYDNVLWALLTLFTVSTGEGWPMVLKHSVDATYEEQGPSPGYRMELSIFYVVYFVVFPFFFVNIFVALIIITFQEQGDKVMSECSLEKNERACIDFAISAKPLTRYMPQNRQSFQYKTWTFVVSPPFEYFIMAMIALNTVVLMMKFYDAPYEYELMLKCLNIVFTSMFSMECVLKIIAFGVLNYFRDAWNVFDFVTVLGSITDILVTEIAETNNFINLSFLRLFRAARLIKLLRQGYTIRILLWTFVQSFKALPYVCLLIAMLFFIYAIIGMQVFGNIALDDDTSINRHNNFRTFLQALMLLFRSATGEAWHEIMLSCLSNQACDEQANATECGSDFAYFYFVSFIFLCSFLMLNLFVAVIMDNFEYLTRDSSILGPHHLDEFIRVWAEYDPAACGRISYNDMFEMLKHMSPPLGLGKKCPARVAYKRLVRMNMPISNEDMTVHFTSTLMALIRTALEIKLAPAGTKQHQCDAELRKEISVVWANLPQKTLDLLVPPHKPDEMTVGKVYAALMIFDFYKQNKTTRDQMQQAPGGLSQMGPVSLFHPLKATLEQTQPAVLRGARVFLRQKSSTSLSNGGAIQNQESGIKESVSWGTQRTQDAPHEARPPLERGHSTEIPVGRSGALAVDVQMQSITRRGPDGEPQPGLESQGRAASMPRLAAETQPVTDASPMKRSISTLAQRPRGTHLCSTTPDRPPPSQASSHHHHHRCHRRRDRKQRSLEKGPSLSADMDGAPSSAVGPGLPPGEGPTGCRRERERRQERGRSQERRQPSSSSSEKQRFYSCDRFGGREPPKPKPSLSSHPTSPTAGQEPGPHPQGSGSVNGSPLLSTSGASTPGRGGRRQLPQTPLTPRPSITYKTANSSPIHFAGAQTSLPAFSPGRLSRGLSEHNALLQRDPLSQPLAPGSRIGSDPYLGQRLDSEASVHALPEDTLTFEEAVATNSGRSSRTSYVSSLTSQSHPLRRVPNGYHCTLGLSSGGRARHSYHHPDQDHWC

[4] = molecular target: T1, Voltage-dependent N-type calcium channel subunit alpha-1B; assay: In vitro inhibition of N-type calcium channel current in IMR-32 cells at 10 uM; type: functional
Target sequence in this assay (Q00975 whole entry, looked up): as the sequence (Q00975 whole entry) above

[5] = Selectivity ratio between the L-type to N-type calcium influx; type: functional
[6] = system: Rattus norvegicus; assay: In vivo analgesic efficacy in rat formalin induced pain model at 100 mg/kg peroral dose; type: functional; settings: route oral; procedure, shortened: as §1

## COc1ccc(COC(=O)[C@H](CC(=O)OC2CCCC2)NC(=O)OC(C)(C)C)cc1
[1]
  Inhibition: 31%
[2]
  IC50: 15 µM
[3]
  IC50: 3.4 µM
[4]
  inhibition: 34%
[5]
  Selectivity ratio: 4.4

## CC(C)(C)OC(=O)N[C@@H](CC(=O)OC1CCCC1)C(=O)OCc1ccc(Cl)cc1
[2]
  IC50: 16 µM
[3]
  IC50: 3.3 µM
[5]
  Selectivity ratio: 4.8

## COc1ccc(COC(=O)[C@H](COC(=O)C2CCCCC2)NC(=O)OC(C)(C)C)cc1
[2]
  IC50: 10 µM
[3]
  IC50: 1.6 µM
[5]
  Selectivity ratio: 6.3

## COC(=O)C[C@H](NC(=O)OC(C)(C)C)C(=O)OCc1ccc(OC)cc1
[2]
  IC50: 14 µM
[3]
  IC50: 26 µM
[5]
  Selectivity ratio: 0.5

## COc1ccc(CNC(=O)[C@H](CCOC2CCCCC2)NC(=O)OC(C)(C)C)cc1
[2]
  IC50: 13 µM
[3]
  IC50: 4 µM
[5]
  Selectivity ratio: 3.3

## COc1ccc(CNC(=O)[C@H](COCC2CCCCC2)NC(=O)OC(C)(C)C)cc1
[1]
  Inhibition: 35%
[2]
  IC50: 3.8 µM
[3]
  IC50: 0.95 µM
[4]
  inhibition: 38%
[5]
  Selectivity ratio: 4

## COc1ccc(CNC(=O)[C@H](CSCC2CCCC2)NC(=O)OC(C)(C)C)cc1
[1]
  Inhibition: 47%
[2]
  IC50: 3.9 µM
[3]
  IC50: 0.63 µM
[6]
  inhibition in vivo at 100 mg/kg: 43%
[4]
  inhibition: 45%
[5]
  Selectivity ratio: 6.2

## COc1ccc(CNC(=O)[C@H](CSCC2CCCCC2)NC(=O)OC(C)(C)C)cc1
[1]
  Inhibition: 36%
[2]
  IC50: 1.7 µM
[3]
  IC50: 0.61 µM
[4]
  inhibition: 66%
[5]
  Selectivity ratio: 2.8

## COc1ccc(COC(=O)[C@H](COCC2CCCCC2)NC(=O)OC(C)(C)C)cc1
[2]
  IC50: 8.4 µM
[3]
  IC50: 1.2 µM
[5]
  Selectivity ratio: 7

## COc1ccc(CN(C)C(=O)[C@H](COCC2CCCCC2)NC(=O)OC(C)(C)C)cc1
[2]
  IC50: 1.4 µM
[3]
  IC50: 1.8 µM
[5]
  Selectivity ratio: 0.8

## CC(C)(C)OC(=O)N[C@@H](CC(=O)OC1CCCC1)C(=O)OCc1ccc(Br)cc1
[2]
  IC50: 5.3 µM
[3]
  IC50: 3.4 µM
[5]
  Selectivity ratio: 1.6

## COc1ccc(COC(=O)[C@@H](CC(=O)OC2CCCC2)NC(=O)OC(C)(C)C)cc1
[2]
  IC50: 2.9 µM
[3]
  IC50: 2 µM
[5]
  Selectivity ratio: 1.5

## COc1cccc(COC(=O)[C@H](CC(=O)OC2CCCC2)NC(=O)OC(C)(C)C)c1
[2]
  IC50: 12 µM
[3]
  IC50: 3.8 µM
[5]
  Selectivity ratio: 3.2

## COc1ccc(COC(=O)[C@H](CC(=O)OC2CCC2)NC(=O)OC(C)(C)C)cc1
[2]
  IC50: 28 µM
[3]
  IC50: 15 µM
[5]
  Selectivity ratio: 1.9

## COc1ccc(COC(=O)[C@H](CC(=O)OC2CCCCC2)NC(=O)OC(C)(C)C)cc1
[2]
  IC50: 16 µM
[3]
  IC50: 2.3 µM
[5]
  Selectivity ratio: 7

## COc1ccc(COC(=O)[C@H](CC(=O)OC2CCCCCC2)NC(=O)OC(C)(C)C)cc1
[2]
  IC50: 12 µM
[3]
  IC50: 2.6 µM
[5]
  Selectivity ratio: 4.6

## COc1ccccc1COC(=O)[C@H](CC(=O)OC1CCCC1)NC(=O)OC(C)(C)C
[2]
  IC50: 15 µM
[3]
  IC50: 5.4 µM
[5]
  Selectivity ratio: 2.8
